Source: ChEMBL document CHEMBL1127570, “Synthesis and anticonvulsant properties of new benzylpyridazine derivatives” (J Med Chem, 1994)

Key:
Mus musculus [1] = assay: Anticonvulsant activity was measured using the maximal electroshock seizure test in mice. protection percentage at 100 mg/kg; assay type: functional; settings: for % protection at 100 mg/kg: Mus musculus
Mus musculus [2] = assay: Locomotor activity in maximal electroshock seizure. - indicates decrease at 100 mg/kg; assay type: functional
Mus musculus [3] = assay: Tested for NMDLA induced seizures and protection against full generalized tonic seizures was recorded; Percentage of protection at 150 mg/kg per os.; assay type: functional; settings: for ED50: Mus musculus, po
How it was run: (§1)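 Compounds given 30 min before N-methyl-D,L-aspartate 345 mg/kg sc in mice. Protection against full generalized tonic seizures recorded. Chi-square with Yates correction.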

Mus musculus [4] = assay: Tested for the abolition of the hand leg tonic extensor component of the seizure induced by a 0.96 mg/kg sc injection of strychnine; Percentage of protection at 100 mg/kg per os.; assay type: functional
How it was run: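 Oral dose of 100 mg/kg in mice, 10 per dose, given 30 min before strychnine 0.96 mg/kg sc. Protection means abolition of the hind leg tonic extensor component, given as percentage of animals protected. Chi-square with Yates correction.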

Mus musculus [5] = assay: Yohimbine induced seizures by administrating sc and the compound which do not exhibit at least one clonic seizure within 60 min was recorded; Percentage of protection at 150 mg/kg per os.; assay type: functional; settings: route subcutaneous; for ED50: Mus musculus, sc, 1 h
How it was run: (§2)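 Compound given 30 min before yohimbine 45 mg/kg sc in mice. Animals without at least one clonic seizure within 60 min count as protected. Chi-square with Yates correction.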

Mus musculus [6] = species on record: Mus musculus; assay: Anticonvulsant activity in mice using the maximal electroshock seizure test.; assay type: functional
How it was run: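 Oral dosing of mice 30 min before maximal electroshock via corneal electrodes. Protection is abolition of the hind limb tonic extensor component.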

[7] = Central nervous system toxicity was performed by determining the median toxic dose in the rotarod test; assay type: organism-based; settings: mouse, in vivo
How it was run: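 Rotarod neurotoxicity in mice, oral dosing 30 min before assay. Failure to stay 3 min on a 3-cm wooden rod turning at 8 rpm counts as toxic.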

[8] = Protective index is the ratio between TD50 and ED50 values; assay type: functional
How it was run: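 Protective index is rotarod TD50 divided by ED50. Both come from oral dosing in mice 30 min before test and are calculated by Litchfield–Wilcoxon.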

Mus musculus [9] = assay: Ability to prevent the tonic extensor component induced by 106.25 mg/kg sc of pentylenetetrazole; Percentage of protection at 100 mg/kg per os.; assay type: functional
How it was run: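 Mice dosed orally 30 min before pentylenetetrazole 106.25 mg/kg sc. Protection is block of the tonic extensor component. Groups of 10 mice per dose; chi-square with Yates correction; ED50 by Litchfield–Wilcoxon.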

Mus musculus [10] = assay: Tested for the abolition of the hand leg tonic extensor component of the seizure induced by a 0.96 mg/kg sc injection of strychnine;Percentage of protection at 100 mg/kg per os.; assay type: functional
How it was run: (§3)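 Mice tested 30 min after compound for abolition of the tonic extensor component from strychnine 0.96 mg/kg sc. Chi-square with Yates correction; ED50 by Litchfield–Wilcoxon.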

Mus musculus [11] = assay: (§4) Anticonvulsant activity against bicuculline induced seizures in mice; Percentage of protection at 100 mg/kg per os.; assay type: functional
How it was run: (§5)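 Mice given compound 30 min before bicuculline 0.81 mg/kg iv (procedure after Heyer). Protection against clonic seizures recorded. Groups of 10 mice per dose; chi-square with Yates correction.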

Mus musculus [12] = assay: Locomotor activity in maximal electroshock seizure+ indicates increase at 100 mg/kg; assay type: functional
Mus musculus [13] = species on record: Mus musculus; assay: (§6) Anticonvulsant activity against bicuculline induced seizures in mice; assay type: functional; how it was run: as §5
Mus musculus [14] = assay: Tested for the abolition of the hand leg tonic extensor component of the seizure induced by a 0.96 mg/kg sc injection of strychnine; assay type: functional; settings: route subcutaneous; how it was run: as §3
Mus musculus [15] = assay: Ability to prevent the tonic extensor component induced by 106.25 mg/kg sc of pentylenetetrazole; assay type: functional; settings: route subcutaneous
Mus musculus [16] = assay: yohimbine induced seizures by administrating sc and the compound which do not exhibit at least one clonic seizure within 60 min was recorded; Percentage of protection at 100 mg/kg per os.; assay type: functional; settings: 1 h, route subcutaneous; how it was run: as §2
Mus musculus [17] = assay: as §4; assay type: functional; remark: listed apart in the source
How it was run: (§7)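 Mice, 10 per dose. Test drug given 30 min before bicuculline 0.81 mg/kg iv; protection against clonic seizures recorded. Line 2: single oral dose of 100 mg/kg, given as percentage of animals protected. ED50 by Litchfield–Wilcoxon; chi-square with Yates correction.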

Mus musculus [18] = assay: Tested for NMDLA induced seizures and protection against full generalized tonic seizures was recorded; Percentage of protection at 30 mg/kg per os.; settings: po
Mus musculus [19] = assay: Yohimbine induced seizures by administrating sc and the compound which do not exhibit at least one clonic seizure within 60 min was recorded; assay type: functional; settings: 1 h
How it was run: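 Mice, 10 per dose, dosed 30 min before yohimbine 45 mg/kg sc. Animals with no clonic seizure within 60 min were counted as protected. ED50 by Litchfield–Wilcoxon; chi-square with Yates correction.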

Mus musculus [20] = species on record: Mus musculus; assay: as §6; assay type: functional; how it was run: as §7; remark: listed apart in the source
Mus musculus [21] = assay: Tested for NMDLA induced seizures and protection against full generalized tonic seizures was recorded; Percentage of protection at 100 mg/kg per os.; assay type: functional; settings: po; how it was run: as §1
Mus musculus [22] = species on record: Mus musculus; assay: Tested for NMDLA induced seizures and protection against full generalized tonic seizures was recorded; assay type: functional
How it was run: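 NMDLA (N-methyl-D,L-aspartate) 345 mg/kg sc injected 30 min after test drug in mice, 10 per dose; protection against full generalized tonic seizures recorded. ED50 by Litchfield–Wilcoxon; chi-square with Yates correction.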

SMILES	Locomotor activity (Mus musculus [2])	ED50 (Mus musculus [6])	TD50 [7]	PI [8]	Locomotor activity (Mus musculus [12])	other results
Cc1nnc(NNC(=O)C(C)C)cc1Cc1ccccc1Cl	-57%	–	–	–	–	% protection at 100 mg/kg (Mus musculus [1]): 17%
CCCC(CCC)C(=O)[O-].[Na+] [VALPROATE SODIUM]	-5%	112 mg/kg	208 mg/kg	1.9	–	percent protection (Mus musculus [3]): 0%; percent protection (Mus musculus [4]): 0%; ED50 (Mus musculus [5]): 10 mg/kg; pct protection (Mus musculus [9]): 20%
Cc1nnc(NNC(=O)C(C)C)cc1Cc1ccccc1	-67%	–	–	–	–	percent protection (Mus musculus [1]): 0%
O=C1NC(=O)C(c2ccccc2)(c2ccccc2)N1 [PHENYTOIN]	-16%	4 mg/kg	30.5 mg/kg	7.6	–	percent protection (Mus musculus [3]): 0%; percent protection (Mus musculus [10]): 0%; ED50 (Mus musculus [5]): 10 mg/kg; percent protection (Mus musculus [11]): 0%; percent protection (Mus musculus [9]): 0%
Cc1nn2c(C)nnc2cc1Cc1ccccc1	–	26 mg/kg	–	–	47%	–
Cc1nn2c(N)nnc2cc1Cc1ccccc1	–	22 mg/kg	> 800 mg/kg	36.4	11%	ED50 (Mus musculus [3]): 14 mg/kg; ED50 (Mus musculus [13]): 94 mg/kg; ED50 (Mus musculus [14]): 35 mg/kg; ED50 (Mus musculus [5]): 20 mg/kg; pct protection (Mus musculus [9]): 20%
Cc1nnc(NNC(=O)c2ccccc2)cc1Cc1ccccc1	-62%	–	–	–	–	% protection at 100 mg/kg (Mus musculus [1]): 17%
Cc1nn2c(-c3ccccc3)nnc2cc1Cc1ccccc1	–	108 mg/kg	–	–	2%	–
NC(=O)N1c2ccccc2C=Cc2ccccc21 [CARBAMAZEPINE]	–	5.5 mg/kg	40 mg/kg	7.3	7%	ED50 (Mus musculus [3]): 20 mg/kg; ED50 (Mus musculus [15]): 17.5 mg/kg; ED50 (Mus musculus [16]): 10 mg/kg; percent protection (Mus musculus [17]): 0%; ED50 (Mus musculus [14]): 8.5 mg/kg
Cc1nn2cnnc2cc1Cc1ccccc1	–	9.5 mg/kg	170 mg/kg	17.9	8%	ED50 (Mus musculus [3]): 25 mg/kg; ED50 (Mus musculus [13]): 63 mg/kg; ED50 (Mus musculus [14]): 85 mg/kg; percent protection (Mus musculus [5]): 0%; pct protection (Mus musculus [9]): 20%
Cc1nnc(NNC(=O)N(c2ccccc2)c2ccccc2)cc1Cc1ccccc1	–	–	–	–	9%	% protection at 100 mg/kg (Mus musculus [1]): 15%
CN1C(=O)CN=C(c2ccccc2)c2cc(Cl)ccc21 [DIAZEPAM]	–	4 mg/kg	2.8 mg/kg	0.7	–	ED50 (Mus musculus [18]): 30 mg/kg; ED50 (Mus musculus [15]): 0.5 mg/kg; ED50 (Mus musculus [14]): 1.1 mg/kg; ED50 (Mus musculus [19]): 2.3 mg/kg; ED50 (Mus musculus [20]): 0.39 mg/kg
Cc1nn2c(N)nnc2cc1Cc1ccc(F)cc1	-15%	43 mg/kg	–	–	–	–
Cc1nn2c(N)nnc2cc1Cc1ccccc1Cl	-7%	17.4 mg/kg	–	–	–	–
Cc1nn2c(NC(=O)c3ccccc3)nnc2cc1Cc1ccccc1	–	35 mg/kg	–	–	7%	–
Cc1nn2cc(-c3ccccc3)nc2cc1Cc1ccccc1	–	105 mg/kg	–	–	12%	–
Cc1nn2c(C)nnc2cc1Cc1ccccc1Cl	-1%	30.5 mg/kg	–	–	–	–
Cc1nnc(NNC(=O)Nc2ccccc2)cc1Cc1ccccc1	–	–	–	–	–	percent protection (Mus musculus [1]): 0%
Cc1nnc(NC(N)=O)cc1Cc1ccccc1	-5%	10.2 mg/kg	140 mg/kg	13.7	–	ED50 (Mus musculus [3]): 12.5 mg/kg; ED50 (Mus musculus [13]): 111 mg/kg; ED50 (Mus musculus [14]): 28 mg/kg; ED50 (Mus musculus [5]): 10 mg/kg; pct protection (Mus musculus [9]): 20%
Cc1nn2cnnc2cc1Cc1c(Cl)cccc1Cl	–	6.2 mg/kg	88 mg/kg	14.2	13%	pct protection (Mus musculus [21]): 12.5%; ED50 (Mus musculus [15]): 70 mg/kg; ED50 (Mus musculus [13]): 125 mg/kg; ED50 (Mus musculus [14]): 39.5 mg/kg; ED50 (Mus musculus [19]): 150 mg/kg
CCC1(c2ccccc2)C(=O)NC(=O)NC1=O [PHENOBARBITAL]	–	4.6 mg/kg	33 mg/kg	7.2	33%	ED50 (Mus musculus [22]): 30 mg/kg; ED50 (Mus musculus [15]): 15 mg/kg; percent protection (Mus musculus [4]): 0%; ED50 (Mus musculus [19]): 17 mg/kg; ED50 (Mus musculus [20]): 20 mg/kg
Cc1nn2cnnc2cc1Cc1ccccc1Cl	–	6 mg/kg	–	–	5%	–
Cc1ccc(Cc2cc3nnc(N)n3nc2C)cc1	-8%	22.5 mg/kg	–	–	–	–
Cc1nnc(NNC(=O)Nc2ccccc2)cc1Cc1ccccc1Cl	-3%	–	–	–	–	% protection at 100 mg/kg (Mus musculus [1]): 33%
Cc1nn2c(N)nnc2cc1Cc1c(Cl)cccc1Cl	–	9.2 mg/kg	410 mg/kg	44.5	16%	ED50 (Mus musculus [3]): 14 mg/kg; ED50 (Mus musculus [15]): 76 mg/kg; ED50 (Mus musculus [13]): 93 mg/kg; ED50 (Mus musculus [14]): 34.5 mg/kg; ED50 (Mus musculus [19]): 76 mg/kg
